Source: ChEMBL document CHEMBL1124478, “Cardiotonic agents. 5. Fragments from the heterocycle-phenyl-imidazole pharmacophore” (J Med Chem, 1989)

Assays:
[1] = tested on: cAMP phosphodiesterase (Canis familiaris); assay: Inhibition of crude canine cardiac c-AMP phosphodiesterase at 100 uM; conditions: Canis lupus familiaris
Mustela putorius furo [2] = species on record: Mustela putorius furo; assay: Increase in contractile force (CF) of ferret papillary muscle; NR = not reached at 100 uM; format: functional; conditions: Muscle tissue
In short: (§1)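 Isolated ferret papillary muscle in vitro. Value is the drug concentration (μM) giving a 20% rise in contractile force, the mean of at least two determinations, with ranges within ±10%. NR means that level was not reached at 100 μM. Responses were also tested with 1 μM propranolol and, for some compounds, 10 μM cimetidine.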

[3] = Inhibition of crude canine cardiac c-AMP phosphodiesterase; parameters: species or system Canis lupus familiaris
In short: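 Crude cAMP phosphodiesterase came from canine cardiac tissue homogenates. IC50 (μM) is the mean of at least three determinations, with ranges within ±10%. Where 50% inhibition was not reached at 100 μM, the percent inhibition at 100 μM drug was recorded instead.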

Mustela putorius furo [4] = species on record: Mustela putorius furo; assay: 20% increase in contractile force (CF) of ferret papillary muscle; format: functional, Muscle tissue
In short: as §1

| SMILES | inhibition [1] | C20 (Mustela putorius furo [2]) | IC50 [3] | C20 (Mustela putorius furo [4]) |
| --- | --- | --- | --- | --- |
| CCc1[nH]c(O)nc1C(=O)OC | 10% | Not reached | – | – |
| CCc1[nH]c(O)nc1C(=O)c1ccc(-n2ccnc2)cc1 | – | – | 2 µM | 0.05 µM |
| O=C1CCc2cc(-n3ccnc3)ccc2N1 | – | – | 71 µM | 1.6 µM |
| CCc1[nH]c(O)nc1C(=O)c1ccc(-n2ccnc2C)cc1 | – | – | – | 0.7 µM |
| CCc1[nH]c(O)nc1C(=O)NCCCn1ccnc1 | 5% | Not reached | – | – |
| CCc1[nH]c(O)nc1C(=O)c1ccccc1 | – | – | 54 µM | 2 µM |
| CC(=O)c1ccc(-n2ccnc2C)cc1 | 15% | – | – | 25 µM |
| Cc1nc(O)c(C#N)c(NCCc2c[nH]cn2)n1 | – | – | 4 µM | 0.2 µM |
| Cc1nc(=O)c(C#N)c(NCc2cccnc2)[nH]1 [PELRINONE] | – | – | 4 µM | 0.2 µM |
| COc1ccc(C(=O)N2CCN(c3ccc4c(c3)CCC(=O)N4)CC2)cc1OC [VESNARINONE] | – | – | 32 µM | 2.3 µM |
| CCc1[nH]c(O)nc1C(=O)NCCc1c[nH]cn1 | 25% | – | – | 10 µM |
